Reference: ChEMBL document CHEMBL1152353, “Pyrimido[5,4-e][1,2,4]triazine-5,7(1H,6H)-dione derivatives as novel small molecule chaperone amplifiers” (Bioorg Med Chem Lett, 2009)
pEC50: −log10 of the molar value. Calls of active or inactive are those of the source. The calls are words filed in the database; no cut-off is given here.

Legend:
[1] = molecular target: T1, Heat shock factor protein 1 (Homo sapiens) (UniProt Q00613); experiment: Amplification of HSF1 transcriptional activity in human HeLa cells assessed as granule formation pretreated for 3 hrs by immunocytochemical staining; format: cell-based
T1 sequence (whole entry): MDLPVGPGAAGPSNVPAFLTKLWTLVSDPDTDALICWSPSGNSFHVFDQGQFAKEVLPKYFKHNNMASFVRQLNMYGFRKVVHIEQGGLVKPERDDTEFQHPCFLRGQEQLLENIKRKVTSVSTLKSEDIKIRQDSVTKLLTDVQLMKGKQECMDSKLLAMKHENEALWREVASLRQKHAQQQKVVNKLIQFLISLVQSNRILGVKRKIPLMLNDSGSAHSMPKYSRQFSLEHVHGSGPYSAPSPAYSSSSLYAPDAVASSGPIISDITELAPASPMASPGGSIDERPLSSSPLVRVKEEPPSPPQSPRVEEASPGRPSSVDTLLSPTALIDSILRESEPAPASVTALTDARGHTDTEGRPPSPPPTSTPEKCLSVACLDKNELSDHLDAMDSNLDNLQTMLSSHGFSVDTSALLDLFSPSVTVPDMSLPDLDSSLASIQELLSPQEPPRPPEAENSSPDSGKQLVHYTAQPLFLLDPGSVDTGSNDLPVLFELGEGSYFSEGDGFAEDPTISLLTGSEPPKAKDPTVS
Method in brief: (§1)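 HeLa cells pretreated with compound 1 h, then mild heat shock 41 °C for 2 h, no recovery; control arm pretreated 3 h at 37 °C without heat shock. Compound diluted 200-fold, 0.3 to 80 µM range.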

[2] = tested on: SK-N-SH; experiment: Cytoprotection against rotenone stress-induced toxicity in human SK-N-SH cells after 48 hrs by MTS assay; format: functional, cell-based; settings: for pEC50: Homo sapiens, SK-N-SH, 48 h, read-out: EC50; for EC50: sk-n-sh
Method in brief: (§2)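 SK-N-SH neuroblastoma cells (within passage 6) seeded in DMEM with 0.1% FBS for 18 h, then fresh medium with 200 nM rotenone (final) plus compound, 0.019 to 10 µM. Incubated 48 h, then MTS viability read. Cytoprotection expressed as viability increase over the rotenone DMSO control; EC50 = concentration giving half-maximal protection. Data averaged over multiple tests.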

[3] = tested on: SK-N-SH; experiment: Cytoprotection against rotenone stress-induced toxicity in human SK-N-SH cells assessed as increase in cell viability after 48 hrs by MTS assay relative to control; format: functional; set-up: concentration or dose not given beside the values; method in brief: as §2
[4] = Cytotoxicity against human HeLa cells after 72 hrs by MTS assay; format: cell-based; settings: HeLa cells
Method in brief: (§3)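 HeLa (8000 cells/well) or SK-N-SH (14,000 cells/well) cells seeded in DMEM with 10% FBS for 18 h. Compound added at 1:200 dilution, final 0.3 to 80 µM, 0.5% v/v DMSO. Exposure 72 h, then MTS/PMS for 4 h, SDS to 1.4% w/v, absorbance at 492 nm. CC50 = concentration giving half-maximal cytotoxicity.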

[5] = Cytotoxicity against human SK-N-SH cells after 72 hrs by MTS assay; format: cell-based; method in brief: as §3
[6] = tested on: SK-N-SH; experiment: Cytoprotection against rotenone stress-induced toxicity in human SK-N-SH cells at 1.25 uM after 48 hrs by MTS assay; format: functional; method in brief: as §2
[7] = molecular target: T1, Heat shock factor protein 1 (Homo sapiens); experiment: Amplification of HSF1 transcriptional activity in human HeLa cells assessed as […] granule count at 80 uM by immunocytochemical staining; format: cell-based; method in brief: as §1
[8] = tested on: SK-N-SH; experiment: Cytoprotection against rotenone stress-induced toxicity in human SK-N-SH cells at 0.63 uM after 48 hrs by MTS assay; format: functional; method in brief: as §2
[9] = tested on: SH-SY5Y; experiment: Cytoprotection against oxygen-glucose deprivation-induced cytotoxicity in human SH-SY5Y cells at 0.5 uM after 28 hrs by MTS assay; format: functional
Method in brief: (§4)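 SH-SY5Y cells plated on collagen I-coated wells, grown 16–24 h in complete medium, washed twice in deoxygenated glucose- and serum-free medium; compound added within 1 h before OGD. Chambers flushed with 95% N₂/5% CO₂, residual O₂ <1%, held at 37 °C for 28 h. MTS viability; cytoprotection = (MTS_compound − MTS_DMSO)/MTS_DMSO × 100% versus OGD DMSO control.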

[10] = tested on: SH-SY5Y; experiment: Cytoprotection against oxygen-glucose deprivation-induced cytotoxicity in human SH-SY5Y cells at 1 uM after 28 hrs by MTS assay; format: functional; method in brief: as §4
[11] = tested on: SH-SY5Y; experiment: Cytoprotection against oxygen-glucose deprivation-induced cytotoxicity in human SH-SY5Y cells at 2.5 uM after 28 hrs by MTS assay; format: functional; method in brief: as §4
[12] = molecular target: T2, Heat shock factor protein 1 (Homo sapiens, UniProt Q00613); experiment: Amplification of HSF1 transcriptional activity in human heat shock-induced HeLa cells assessed as granule formation treated 1 hr before heat shock challenge measured after 2 hrs without recovery time by immunocytochemical staining; format: cell-based
T2 sequence (Q00613 whole entry): T1 sequence (whole entry)
Method in brief: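 HeLa cells given compound 1 h before mild heat shock at 41 °C for 2 h, no recovery; compound diluted 200-fold, 0.3 to 80 µM. Unstressed control plates kept at 37 °C for 3 h. HSF1 immunocytochemical staining, imaged at 10×.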

CCn1nc(-c2ccc[nH]2)nc2c(=O)n(C)c(=O)nc1-2
Activity [1]: inactive
pEC50 [2]: 6.17
Activity [3]: 44%
CC50 at 72 h [4]: 10.7 µM
CC50 at 72 h [5]: 4.3 µM

CC(C)CCn1nc(-c2nc3ccccc3s2)nc2c(=O)n(C)c(=O)nc1-2
Activity [1]: inactive
pEC50 [2]: 6.62
Activity [3]: 44%
CC50 at 72 h [4]: 16.9 µM
CC50 at 72 h [5]: 10.7 µM

CCn1nc(-c2ccc(C)o2)[n+]([O-])c2c(=O)n(C)c(=O)nc1-2
Activity [1]: inactive
Activity [6]: 56%
Activity [3]: 56%
CC50 at 72 h [4]: 9.8 µM
CC50 at 72 h [5]: 3.3 µM

CCn1nc(-c2ccc(C)s2)[n+]([O-])c2c(=O)n(C)c(=O)nc1-2
Activity [1]: inactive
pEC50 [2]: 5.96
Activity [3]: 57%
CC50 at 72 h [4]: 15 µM
CC50 at 72 h [5]: 27.2 µM

CCCCn1nc(-c2ccccc2)nc2c(=O)n(C)c(=O)nc1-2
Activity [1]: inactive
pEC50 [2]: 6.31
Activity [3]: 58%
CC50 at 72 h [4]: 18.5 µM
CC50 at 72 h [5]: 9.8 µM

CC(C)Cn1nc(-c2nc3ccccc3s2)nc2c(=O)n(C)c(=O)nc1-2
Activity [1]: inactive
pEC50 [2]: 6.57
Activity [3]: 67%
CC50 at 72 h [4]: 7.9 µM
CC50 at 72 h [5]: 3.7 µM

CCCn1nc(-c2nc3ccccc3s2)nc2c(=O)n(C)c(=O)nc1-2
Activity [1]: inactive
pEC50 [2]: 6.26
Activity [3]: 55%
CC50 at 72 h [4]: 15.6 µM
CC50 at 72 h [5]: 5.4 µM
Activity [7]: 25%

CCCCn1nc(-c2ncc[nH]2)nc2c(=O)n(C)c(=O)nc1-2
Activity [1]: inactive
pEC50 [2]: 6.52
Activity [3]: 56%
CC50 at 72 h [4]: 3.6 µM
CC50 at 72 h [5]: 1.3 µM

CCn1nc(-c2ccco2)nc2c(=O)n(C)c(=O)nc1-2
Activity [1]: inactive
Activity [6]: 64%
Activity [3]: 64%
CC50 at 72 h [4]: 5.6 µM
CC50 at 72 h [5]: 2.8 µM

CCn1nc(-c2ccc[nH]2)[n+]([O-])c2c(=O)n(C)c(=O)nc1-2
Activity [1]: inactive
pEC50 [2]: 6.77
Activity [3]: 35%
CC50 at 72 h [4]: 5.2 µM
CC50 at 72 h [5]: 1.9 µM

CCCCn1nc(-c2ccc(C)s2)[n+]([O-])c2c(=O)n(C)c(=O)nc1-2
Activity [1]: inactive
pEC50 [2]: 6.72
Activity [3]: 27%
CC50 at 72 h [4]: 6.6 µM
CC50 at 72 h [5]: 7.2 µM

CCCCn1nc(-c2ccc[nH]2)[n+]([O-])c2c(=O)n(C)c(=O)nc1-2
Activity [1]: inactive
pEC50 [2]: 6.19
Activity [3]: 49%
CC50 at 72 h [4]: 6.3 µM
CC50 at 72 h [5]: 1.5 µM

Cn1c(=O)nc2n(Cc3ccc(F)cc3)nc(-c3nc4ccccc4s3)nc-2c1=O
Activity [1]: inactive
EC50 [2]: Not Active
Activity [3]: inactive
CC50 at 72 h [4]: 23.4 µM
CC50 at 72 h [5]: 21.3 µM

CCCCn1nc(-c2nccs2)nc2c(=O)n(C)c(=O)nc1-2
Activity [1]: inactive
Activity [8]: 55%
Activity [3]: 55%
CC50 at 72 h [4]: 2.5 µM
CC50 at 72 h [5]: 1.4 µM
Activity [9]: 7%
Activity [10]: 23%
Activity [11]: 39%

Cn1c(=O)[nH]c2nnc(-c3cccs3)nc2c1=O
CC50 at 72 h [4]: > 80 µM
CC50 at 72 h [5]: > 80 µM

CCn1nc(-c2cccs2)nc2c(=O)n(C)c(=O)nc1-2
Activity [1]: inactive
pEC50 [2]: 6.39
Activity [3]: 53%
CC50 at 72 h [4]: 10.5 µM
CC50 at 72 h [5]: 9.9 µM
Activity [9]: 18%
Activity [10]: 48%
Activity [11]: 14%

CCn1nc(-c2ncc[nH]2)nc2c(=O)n(C)c(=O)nc1-2
Activity [1]: inactive
pEC50 [2]: 5.57
Activity [3]: 62%
CC50 at 72 h [4]: 11.9 µM
CC50 at 72 h [5]: 3.6 µM

CCn1nc(-c2ccc(C)o2)nc2c(=O)n(C)c(=O)nc1-2
Activity [1]: inactive
pEC50 [2]: 5.74
Activity [3]: 50%
CC50 at 72 h [4]: 22.3 µM
CC50 at 72 h [5]: 8.2 µM

Cn1c(=O)nc2n(Cc3ccccc3)nc(-c3nc4ccccc4s3)nc-2c1=O
Activity [1]: inactive
pEC50 [2]: 5.63
Activity [3]: 27%
CC50 at 72 h [4]: 7.3 µM
CC50 at 72 h [5]: 5.6 µM

Cn1c(=O)nc2[nH]nc(-c3cccs3)nc-2c1=O
EC50 [12]: Not Active
EC50 [2]: Not Active
Activity [3]: inactive

CCCCn1nc(-c2ccc(C)o2)[n+]([O-])c2c(=O)n(C)c(=O)nc1-2
Activity [1]: inactive
Activity [6]: 49%
Activity [3]: 49%
CC50 at 72 h [4]: 9 µM
CC50 at 72 h [5]: 6.6 µM

CCCCn1nc(-c2ccc(C)o2)nc2c(=O)n(C)c(=O)nc1-2
Activity [1]: inactive
pEC50 [2]: 6.48
Activity [3]: 23%
CC50 at 72 h [4]: 7.8 µM
CC50 at 72 h [5]: 5.3 µM

CCCCn1nc(-c2nc3ccccc3s2)nc2c(=O)n(C)c(=O)nc1-2
Activity [1]: inactive
pEC50 [2]: 6.64
Activity [3]: 53%
CC50 at 72 h [4]: 8.7 µM
CC50 at 72 h [5]: 8.4 µM
Activity [9]: 14%
Activity [10]: 38%
Activity [11]: 80%

CCCCn1nc(-c2ccc(C)s2)nc2c(=O)n(C)c(=O)nc1-2
Activity [1]: inactive
Activity [6]: 44%
Activity [3]: 44%
CC50 at 72 h [4]: 15.3 µM
CC50 at 72 h [5]: 18.2 µM
